Measured values as given in paper PMC12370974 (Nature Communications, 2025).
Positions count from the first letter of the chain named. Peptide text beside a SMILES is read from it.

Tests used:
[1] = molecular target: full-length (FL) PRT1 wild-type (WT), PROTEOLYSIS1 of Arabidopsis thaliana (Arabidopsis thaliana) (UniProt Q8LBL5); assay: ITC
[2] = molecular target: FL PRT1 I333A mutant (Arabidopsis thaliana) (UniProt Q8LBL5); assay: ITC
[3] = molecular target: FL PRT1 Y317A mutant (Arabidopsis thaliana) (UniProt Q8LBL5); assay: ITC
PRT1^ZZ = molecular target: T1, PRT1^ZZ (Arabidopsis thaliana, UniProt Q8LBL5); assay: ITC binding of N-degron peptide to the ZZ domain of PRT1
T1 sequence (Q8LBL5 308-365): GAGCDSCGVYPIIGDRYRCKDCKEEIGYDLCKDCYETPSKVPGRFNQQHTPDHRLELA
Procedure, shortened: (§1)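 The PRT1 truncation was expressed in E. coli as a bRIP-tag fusion and purified by Ni-NTA, Blue affinity chromatography and size exclusion into ITC buffer (50 mM Tris-HCl pH 7.5, 150 mM NaCl, 1 mM TCEP). Protein was at 45~55 μM and synthetic N-degron peptide at ~550 μM in the same buffer, with 19 injections at 25 °C. Data were fitted to a one-site model, with at least three runs.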

[4] = molecular target: T2, ZZ domain-deleted RING domains (RING1 + RING2) of PRT1 (Arabidopsis thaliana, UniProt Q8LBL5); assay: ITC binding of N-degron peptide to ZZ domain-deleted PRT1; conditions: 25 °C, ITC buffer pH 7.5, RIP-RING (1-273)
T2 sequence (Q8LBL5 1-273): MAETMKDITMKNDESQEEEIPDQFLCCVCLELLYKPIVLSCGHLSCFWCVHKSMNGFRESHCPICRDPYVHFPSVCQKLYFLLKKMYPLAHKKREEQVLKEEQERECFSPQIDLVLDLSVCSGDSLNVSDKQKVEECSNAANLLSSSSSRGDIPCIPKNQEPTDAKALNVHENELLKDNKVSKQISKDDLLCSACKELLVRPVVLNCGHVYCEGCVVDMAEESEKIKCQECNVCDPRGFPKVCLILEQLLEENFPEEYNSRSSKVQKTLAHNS
Procedure, shortened: as §1

FL PRT1^Y317A/I333A = molecular target: T3, FL PRT1^Y317A/I333A (Arabidopsis thaliana, UniProt Q8LBL5, I333A/Y317A); assay: ITC binding of N-degron peptide to full-length PRT1 Y317A/I333A double mutant; conditions: 25 °C, ITC buffer pH 7.5, FL PRT1 Y317A/I333A double mutation
T3 sequence (Q8LBL5 1-410 Y317A/I333A): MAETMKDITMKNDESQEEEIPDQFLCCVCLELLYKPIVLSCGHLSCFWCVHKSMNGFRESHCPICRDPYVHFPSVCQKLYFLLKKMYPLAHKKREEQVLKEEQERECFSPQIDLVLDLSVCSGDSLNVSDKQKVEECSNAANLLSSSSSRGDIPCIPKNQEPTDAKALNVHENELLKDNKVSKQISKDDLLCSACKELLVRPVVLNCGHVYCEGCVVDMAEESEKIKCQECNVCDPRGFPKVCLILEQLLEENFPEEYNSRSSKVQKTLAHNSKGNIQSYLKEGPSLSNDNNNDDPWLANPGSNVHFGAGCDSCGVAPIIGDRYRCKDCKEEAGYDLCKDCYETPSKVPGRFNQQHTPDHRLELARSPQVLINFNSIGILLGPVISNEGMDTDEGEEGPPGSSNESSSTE
Procedure, shortened: as §1, with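 “Full-length” for “The”, “(wild type or point mutant)” for “truncation”, “BL21(DE3) with ZnSO4” for “as a bRIP-tag fusion”, “TEV cleavage of the His6 tag” for “Blue affinity chromatography”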

[5] = molecular target: RING2 domain of PRT1, wild type (Arabidopsis thaliana); assay: SEC-MALS
FL PRT1^WT = molecular target: T4, FL PRT1^WT (Arabidopsis thaliana, UniProt Q8LBL5); assay: ITC binding of N-degron peptides to full-length PRT1 wild-type
T4 sequence (Q8LBL5 1-410): T3 sequence (Q8LBL5 1-410 Y317A/I333A) with A317Y, A333I
Procedure, shortened: as §1, with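 “Full-length” for “The”, “(wild type or point mutant)” for “truncation”, “BL21(DE3) with ZnSO4” for “as a bRIP-tag fusion”, “TEV cleavage of the His6 tag” for “Blue affinity chromatography”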

FL PRT1^Y317A = molecular target: T5, FL PRT1^Y317A (Arabidopsis thaliana, UniProt Q8LBL5, Y317A); assay: ITC binding of N-degron peptides to full-length PRT1 Y317A mutant; conditions: 25 °C, ITC buffer pH 7.5, one-site model
T5 sequence (Q8LBL5 1-410 Y317A): T3 sequence (Q8LBL5 1-410 Y317A/I333A) with A333I
Procedure, shortened: as §1, with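 “Full-length” for “The”, “(wild type or point mutant)” for “truncation”, “BL21(DE3) with ZnSO4” for “as a bRIP-tag fusion”, “TEV cleavage of the His6 tag” for “Blue affinity chromatography”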

FL PRT1^I333A = molecular target: T6, FL PRT1^I333A (Arabidopsis thaliana, UniProt Q8LBL5, I333A); assay: ITC binding of N-degron peptides to full-length PRT1 I333A mutant; conditions: 25 °C, ITC buffer pH 7.5, one-site model
T6 sequence (Q8LBL5 1-410 I333A): T3 sequence (Q8LBL5 1-410 Y317A/I333A) with A317Y
Procedure, shortened: as §1, with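 “Full-length” for “The”, “(wild type or point mutant)” for “truncation”, “BL21(DE3) with ZnSO4” for “as a bRIP-tag fusion”, “TEV cleavage of the His6 tag” for “Blue affinity chromatography”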

YAA peptide showed a Kd [1] of 23.3 µM.

Tyr N-degron peptide (Tyr-Lys-Phe) gave a Kd [2] of 13.7 µM and a Kd [3] of 41.3 µM.

In the case of `NCCCC[C@H](NC(=O)[C@@H](N)Cc1ccc(O)cc1)C(=O)N[C@@H](Cc1ccccc1)C(=O)O` [YKF, Tyr-Lys-Phe] (H-Tyr-Lys-Phe-OH), the Kd (PRT1^ZZ) is reported as 10.1 µM, the “binding affinity (KD)” value [4] is reported as “no binding affinity was detected” and the “dissociation constant (KD), binding affinity” value (shortened to “dissociation constant (KD)”) (FL PRT1^Y317A/I333A) is reported as “considerably low affinity”.

With “RING2 domain of PRT1, wild type (domain or fragment)” the stoichiometry N [5] was 2.

Compound `C[C@H](NC(=O)[C@H](C)NC(=O)[C@@H](N)Cc1ccccc1)C(=O)O` [FAA] (H-Phe-Ala-Ala-OH) has a Kd (FL PRT1^WT) of 5.45 ± 0.212 µM.

`C[C@H](NC(=O)[C@H](CCCCN)NC(=O)[C@@H](N)Cc1ccc(O)cc1)C(=O)O` [YKA] (H-Tyr-Lys-Ala-OH) was tested, and the “dissociation constant (KD)” value (FL PRT1^Y317A) was “not bound” and the “dissociation constant (KD)” value (FL PRT1^I333A) was “not bound”.

Compound `C[C@H](NC(=O)[C@H](C)NC(=O)[C@@H](N)Cc1c[nH]c2ccccc12)C(=O)O` [WAA] (H-Trp-Ala-Ala-OH) has a Kd (FL PRT1^WT) of 2.85 ± 0.164 µM.
